From PubChem BioAssay AID2611 (Broad Institute, 2010)
pEC50: −log10 of the molar value.

Tested on: BJeLR fibroblasts viability, Alamar Blue fluorescence, 48 h
Assay: cytotoxicity toward RAS-dependent BJ-TERT fibroblasts, dose response, cell-based, alamar blue fluorescence, powder samples (AID 2611)
Procedure, shortened: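 Dosing: twofold serial dilution series, 0.01 to 5.33 µg/mL compound; incubation: 48 h compound treatment, ~16 h dye step; signal: Alamar blue fluorescence, ex 544/em 590 nm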

Structure (SMILES): Cc1ccc(N(C(=O)CCl)C(C(=O)NC2CCCCC2)c2cccnc2)cc1C (centres undefined)
- pEC50: 5.64

Structure (SMILES): COc1cccc(N(C(=O)CCl)C(C(=O)NCCc2ccccc2)c2cccs2)c1 (centres undefined)
- pEC50: 5.49

Structure (SMILES): CCCCCCCN(C(=O)CCl)c1cccc(C)c1
- pEC50: 5.24

Structure (SMILES): C=CCOc1ccccc1CN(C(=O)CCl)c1ccc2c(c1)OCO2
- pEC50: 4.73

Structure (SMILES): COc1ccc(C(C(=O)NC2CCCCC2)N(C(=O)CCl)c2cccc(Cl)c2)cc1 (centres undefined)
- pEC50: 5.47

Structure (SMILES): O=C(CCl)N=c1sccn1Cc1ccccc1Cl
- pEC50: 4.92

Structure (SMILES): COC(=O)[C@@H]1Cc2c([nH]c3ccccc23)C(C)(C)N1C(=O)CCl
- pEC50: 5.21

Structure (SMILES): Nc1nc(CCl)nc(Nc2ccc3ccccc3c2)n1
- pEC50: 5.69

Structure (SMILES): COc1ccc(CN(CCC(c2ccccc2)c2ccc(OC(C)C)cc2)C(=O)CCl)cc1OC (centres undefined)
- pEC50: 5.57

Structure (SMILES): COc1ccc(N(C(=O)CCl)C(C(=O)NCCc2ccccc2)c2cccs2)cc1Cl (centres undefined)
- pEC50: 5.61

Structure (SMILES): CCOc1ccc(Nc2nc(N)nc(CCl)n2)cc1
- pEC50: 5.54

Structure (SMILES): COc1ccc(C(C(=O)NC2CCCCC2)N(C(=O)CCl)c2ccc(C)cc2)cc1 (centres undefined)
- pEC50: 5.12

Structure (SMILES): COc1ccc(N(C(=O)CCl)C(C(=O)NCCc2ccccc2)c2cccs2)cc1 (centres undefined)
- pEC50: 5.65

Structure (SMILES): Cc1ccc(C2CC(c3cccs3)=NN2C(=O)CCl)cc1 (centres undefined)
- pEC50: 5.34
